Laboratory results reported in ChEMBL document CHEMBL3351394 (J Med Chem, 2014).

Columns and labels:
[1] = biological target: T1, Peroxisome proliferator-activated receptor gamma (Homo sapiens) (UniProt P37231); assay: (§1) Activity at GAL4-tagged PPARgamma (unknown origin) expressed in COS7 cells assessed as receptor transactivation by luciferase reporter gene assay; assay type: cell-based; details: COS-7
T1 sequence (whole entry): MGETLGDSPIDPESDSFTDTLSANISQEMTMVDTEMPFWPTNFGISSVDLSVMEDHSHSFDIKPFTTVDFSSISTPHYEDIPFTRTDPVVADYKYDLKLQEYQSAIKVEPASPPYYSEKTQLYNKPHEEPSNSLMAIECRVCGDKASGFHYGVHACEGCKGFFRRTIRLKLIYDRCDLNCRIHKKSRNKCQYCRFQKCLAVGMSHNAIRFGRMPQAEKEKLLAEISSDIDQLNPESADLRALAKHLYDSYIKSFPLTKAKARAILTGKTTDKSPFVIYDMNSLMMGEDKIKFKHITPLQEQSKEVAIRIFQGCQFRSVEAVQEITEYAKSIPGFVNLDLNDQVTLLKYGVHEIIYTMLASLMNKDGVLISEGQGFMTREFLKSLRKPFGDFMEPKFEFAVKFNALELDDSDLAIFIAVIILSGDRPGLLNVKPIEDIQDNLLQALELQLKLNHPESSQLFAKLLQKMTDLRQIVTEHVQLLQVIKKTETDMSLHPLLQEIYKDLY
Procedure, shortened: (§2)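 Each PPAR subtype was tested as a Gal4 fusion carrying the human hinge region and LBD (cDNA from human monocytes) in transiently transfected COS-7 cells (Lipofectamine LTX), with a pFR-Luc reporter and pRL-SV40 for normalization. Compound in 0.1% DMSO was added 5 h post-transfection and incubated overnight. Firefly/renilla RLU was scaled to 1 μM GW7647 (α), L165,041 (δ) or pioglitazone (γ).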

[2] = biological target: T2, Peroxisome proliferator-activated receptor gamma (Homo sapiens, UniProt P37231); assay: as §1; assay type: cell-based, COS-7; procedure, shortened: as §2
T2 sequence (P37231 whole entry): T1 sequence (whole entry)

Emax [1]: 81%
EC50 [2]: 2.99 µM
Structure (SMILES): COc1ccc(C(=O)Nc2cccc(C(=O)O)c2)c(NC(=O)c2ccc(C(C)(C)C)cc2)c1
